ChEMBL document CHEMBL3593239, “PABA/NO lead optimization: Improved targeting of cytotoxicity to glutathione S-transferase P1-overexpressing cancer cells” (Bioorg Med Chem, 2015)

Key:
[1] = Drug level in phosphate buffer treated with (Z)-3,3-dimethyl-1-(5-(4-(methylamino)benzoyloxy)-2,4-dinitrophenoxy)triaz-1-ene 2-oxide at 1 uM at pH 7.4 at 37 degC after 1 to 30 mins by LC/MS-MS analysis; format: physicochemical; conditions: pH 7.4, 1 µM
[2] = target: T1, Glutathione S-transferase P (Homo sapiens, UniProt P09211); assay: Drug level in phosphate buffer assessed as GSTP1 (unknown origin)-mediated compound formation treated with (Z)-1-(4-cyano-5-(4-(methylamino)benzoyloxy)-2-nitrophenoxy)-3,3-dimethyltriaz-1-ene 2-oxide at 1 uM at pH 7.4 at 37 degC after 1 to 30 mins by LC-MS/MS analysis in presence of GSH; format: ADME; conditions: pH 7.4, 1 µM
How it was run: (§1)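 Test compound at 1 µM reacted with 4 mM GSH containing 4 nM GSTP1 in 0.1 M phosphate, pH 7.4, at 37 °C. Products identified by LC–MS traces taken at 60 s and 30 min.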

[3] = Stability of the compound in phosphate buffer assessed as first-order initial rate constant for hydrolysis at pH 7.4 at 25 degC by HPLC trapping method; format: physicochemical
[4] = Half life of the compound in phosphate buffer at 1 uM at pH 7.4 at 37 degC by HPLC trapping method; format: ADME
How it was run: (§2)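 Hydrolysis of compound at 1 µM final in 0.1 M phosphate buffer, pH 7.4, with 0.1% DMSO, run separately at 25 °C and 37 °C. Decomposition followed by HPLC, with products confirmed by LC–MS/MS. First-order rate constants were derived by initial-rate analysis.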

[5] = Stability of the compound in phosphate buffer assessed as first-order initial rate constant for hydrolysis at pH 7.4 at 37 degC by HPLC trapping method; format: physicochemical
[6] = Half life of the compound in phosphate buffer at 1 uM at pH 7.4 at 25 degC by HPLC trapping method; format: ADME; how it was run: as §2
[7] = Stability of the compound in phosphate buffer assessed as pseudo-first order rate constant at pH 7.4 at 37 degC by HPLC trapping method in presence of GSH; format: physicochemical
[8] = target: T1, Glutathione S-transferase P; assay: Prodrug conversion in phosphate buffer assessed as GSTP1 (unknown origin)-mediated nitric oxide release at 1 uM at pH 7.4 at 37 degC after 1 to 30 mins by LC/MS-MS analysis; format: ADME; conditions: pH 7.4, 1 µM; how it was run: as §1
[9] = target: T2, Glutathione S-transferase A1 (Homo sapiens, UniProt P08263); assay: Drug metabolism in phosphate buffer assessed as ratio of GSTA1 (unknown origin)-mediated (S)-2-amino-5-((R)-1-(carboxymethylamino)-3-(5-hydroxy-2,4-dinitrophenylthio)-1-oxopropan-2-ylamino)-5-oxopentanoic acid formation from nitric oxide release pathway to GSTA1 (unknown origin)-mediated (Z)-1-(5-hydroxy-2,4-dinitrophenoxy)-3,3-dimethyltriaz-1-ene 2-oxide formation from nitric oxide retained pathway at 1 uM at pH 7.4 at 37 degC after 30 mins by LC-MS/MS analysis in presence of GSH; format: ADME; conditions: pH 7.4, 0.5 h
T2 sequence (P08263 whole entry): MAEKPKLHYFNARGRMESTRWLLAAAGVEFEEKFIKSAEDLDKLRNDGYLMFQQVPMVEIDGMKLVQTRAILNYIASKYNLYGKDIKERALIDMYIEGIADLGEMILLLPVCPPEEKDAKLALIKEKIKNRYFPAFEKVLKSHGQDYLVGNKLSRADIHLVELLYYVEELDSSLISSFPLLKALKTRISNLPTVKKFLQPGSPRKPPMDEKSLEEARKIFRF
How it was run: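 GSTA1 (4 nM)-catalysed reaction of 1 µM compound with 4 mM GSH in 0.1 M phosphate buffer, pH 7.4, 37 °C. Products analysed by LC–MS. Value is the ratio of the NO-release-pathway product to the NO-retained-pathway phenol product.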

[10] = target: T2, Glutathione S-transferase A1; assay: Drug level in phosphate buffer assessed as GSTA1 (unknown origin)-mediated compound formation from nitric oxide release pathway treated with (Z)-1-(2-cyano-5-(4-(methylamino)benzoyloxy)-4-nitrophenoxy)-3,3-dimethyltriaz-1-ene 2-oxide at 1 uM at pH 7.4 at 37 degC after 30 mins by LC-MS/MS analysis in presence of GSH; format: ADME; conditions: pH 7.4, 0.5 h
How it was run: (§3)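 Products analysed by LC–MS. The ratio is the NO-release-pathway product over the NO-retained-pathway phenolic product.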

[11] = target: T1, Glutathione S-transferase P; assay: Drug level in phosphate buffer assessed as GSTP1 (unknown origin)-mediated compound formation treated with (Z)-1-(2-cyano-5-(4-(methylamino)benzoyloxy)-4-nitrophenoxy)-3,3-dimethyltriaz-1-ene 2-oxide at 1 uM at pH 7.4 at 37 degC after 5 to 30 mins by LC-MS/MS analysis in presence of GSH; format: ADME; conditions: pH 7.4, 1 µM; how it was run: as §1
[12] = Drug level in phosphate buffer treated with (Z)-1-(2-cyano-5-(4-(methylamino)benzoyloxy)-4-nitrophenoxy)-3,3-dimethyltriaz-1-ene 2-oxide at 1 uM at pH 7.4 at 37 degC after 30 secs by LC-MS analysis in presence of GSH; format: physicochemical; conditions: pH 7.4, 0.5 min
[13] = Drug level in phosphate buffer treated with (Z)-3,3-dimethyl-1-(5-(4-(methylamino)benzoyloxy)-2,4-dinitrophenoxy)triaz-1-ene 2-oxide at 1 uM at pH 7.4 at 37 degC by HPLC trapping method in presence of GSH; format: physicochemical; conditions: pH 7.4, 1 µM
[14] = Drug level in phosphate buffer treated with (Z)-1-(4-cyano-5-(4-(methylamino)benzoyloxy)-2-nitrophenoxy)-3,3-dimethyltriaz-1-ene 2-oxide at 1 uM at pH 7.4 at 37 degC after 30 secs by LC-MS analysis in presence of GSH; format: physicochemical; conditions: pH 7.4, 0.5 min
[15] = target: T2, Glutathione S-transferase A1; assay: Drug level in phosphate buffer assessed as GSTA1 (unknown origin)-mediated compound formation from nitric oxide retained pathway treated with (Z)-1-(4-cyano-5-(4-(methylamino)benzoyloxy)-2-nitrophenoxy)-3,3-dimethyltriaz-1-ene 2-oxide at 1 uM at pH 7.4 at 37 degC after 30 mins by LC-MS/MS analysis in presence of GSH; format: ADME; conditions: pH 7.4, 0.5 h; how it was run: as §3

T1 sequence (P09211 whole entry): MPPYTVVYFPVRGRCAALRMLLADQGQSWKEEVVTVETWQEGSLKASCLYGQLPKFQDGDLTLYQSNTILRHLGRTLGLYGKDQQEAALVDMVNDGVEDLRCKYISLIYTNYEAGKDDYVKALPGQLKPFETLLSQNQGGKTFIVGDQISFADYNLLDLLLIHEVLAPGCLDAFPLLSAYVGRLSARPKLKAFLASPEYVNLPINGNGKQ

## N[C@@H](CCC(=O)N[C@@H](CSc1cc(SC[C@H](NC(=O)CC[C@H](N)C(=O)O)C(=O)NCC(=O)O)c([N+](=O)[O-])cc1[N+](=O)[O-])C(=O)NCC(=O)O)C(=O)O
[1]
  Drug metabolism: metabolite_detected

## CNc1ccc(C(=O)Oc2cc(SC[C@H](NC(=O)CC[C@H](N)C(=O)O)C(=O)NCC(=O)O)c([N+](=O)[O-])cc2C#N)cc1
[2]
  Drug metabolism: metabolite_detected

## CNc1ccc(C(=O)Oc2cc(O/N=[N+](\[O-])N(C)C)c([N+](=O)[O-])cc2[N+](=O)[O-])cc1
[3]
  K: 9.6 ×10⁻⁵ /s
[4]
  half-life at 1 µM: 0.333 h
[5]
  K: 5.7 ×10⁻⁴ /s
[6]
  half-life at 1 µM: 2 h
[7]
  K: 11.8 ×10⁻³ /s
[8]
  Drug metabolism: metabolite_detected
[9]
  Ratio: 3

## N#Cc1cc([N+](=O)[O-])c(O)cc1SC[C@H](NC(=O)CC[C@H](N)C(=O)O)C(=O)NCC(=O)O
[10]
  Drug metabolism: metabolite_detected

## CN(C)/[N+]([O-])=N/Oc1cc(SC[C@H](NC(=O)CC[C@H](N)C(=O)O)C(=O)NCC(=O)O)c([N+](=O)[O-])cc1C#N
[11]
  Drug metabolism: metabolite_detected
[12]
  Drug metabolism: metabolite_detected

## CNc1ccc(C(=O)Oc2cc(SC[C@H](NC(=O)CC[C@H](N)C(=O)O)C(=O)NCC(=O)O)c([N+](=O)[O-])cc2[N+](=O)[O-])cc1
[1]
  Drug metabolism: metabolite_detected
[13]
  Drug metabolism: metabolite_detected

## CN(C)/[N+]([O-])=N/Oc1cc(O)c(C#N)cc1[N+](=O)[O-]
[14]
  Drug metabolism: metabolite_detected
[15]
  Drug metabolism: metabolite_detected
